Measured values from publication PMC6391190 (Pharmacological research, 2019).
Where “and” joins values, the source holds several entries; their conditions need not be identical. Equal entries are not always repeated. Entries after “also recorded” stand apart in the source; their conditions may differ.

Experiments:
BCRP [1] = test: qPCR of BCRP mRNA in BeWo trophoblast cells; type: cell-based, human; settings: for inhibition of AEA-mediated down-regulation of BCRP mRNA: 0.1 μM, co-treatment with AEA 10 μM; for reversal of the effects of AEA on BCRP: SB366791 1 μM, GW6471 5 μM, GW9662 5 μM, PD98059
BCRP [2] = test: BODIPY-glyburide Transwell transport across BeWo monolayers; type: cell-based, human; settings: for reduction of transepithelial transport of BODIPY-glyburide: after 2 h
BeWo cells [3] = settings: for effect alone on BeWo cell viability: AEA 10 μM or Ko143 1 μM alone, data not shown
BCRP [4] = test: Hoechst 33342 transport; type: cell-based, human
BCRP [5] = test: Zearalenone transport with HPLC measurement in BeWo cells; type: cell-based, human; settings: for percent efflux of zearalenone: BeWo
BeWo cells [6] = system: BeWo cells
BCRP promoter = test: ChIP of p-CREB binding to the BCRP promoter in BeWo cells; type: cell-based, human; settings: 1 h
intracellular cAMP = test: Measurement of intracellular cAMP; type: cell-based, human; settings: 1 h, BeWo
CREB = test: Western blot of CREB phosphorylation in BeWo cells; type: cell-based, human; settings: 1 h
[7] = cited from earlier work
BCRP [8] = test: Western blot of BCRP protein in human term placental explants; type: cell-based; settings: AEA 1 μM, 24 h, densitometry
BCRP [9] = test: qPCR of BCRP mRNA in human term placental explants; type: cell-based; settings: AEA 1 μM, 24 h
Procedure, shortened: (§1)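 Term placental explants were cultured 24 h with AEA (1 μM, 0.05% ethanol final), replenished after 12 h. Explants were snap-frozen and homogenized in RNAzol (bead homogenizer, 4 min, 40 Hz). Reverse transcription used 1000 ng RNA with random primers and MultiScribe (25°C 10 min, 37°C 120 min, 85°C 5 min), then qPCR. Values are means of 3 placentas (3-6 samples each) ± SE.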

BCRP [10] = test: Western blot of BCRP protein in BeWo cells; type: cell-based, human; settings: AEA 10 μM, 24 h
Procedure, shortened: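 BeWo cells exposed 24 h to AEA (10 μM) or vehicle; AEA was dissolved in ethanol. Cells were lysed in 20 mM Tris-HCl, 150 mM NaCl, 5 mM EDTA, 1% Triton X-100 with protease inhibitor cocktail. Western blotting detected BCRP at 72 kDa, with β-actin (42 kDa) as the loading control. Densitometry was performed.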

[11] = system: syncytialization-related genes (hCGα, syncytin-1, syncytin-2); test: qPCR of syncytialization-related genes in human term placental explants; type: cell-based
Procedure, shortened: as §1

human placental explants = test: Morphology of placental explants; type: cell-based; settings: anandamide treatment; data not shown
[12] = system: syncytialization markers (hCGβ, syncytin-2, syncytin-1, hCGα); test: qPCR of syncytialization markers in BeWo trophoblast cells; type: cell-based, human
Procedure, shortened: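 BeWo cells took AEA (ethanol vehicle) either at 10 μM over a time course (including 18, 24 and 48 h, with time-matched vehicle controls) or at 0.01-10 μM for 24 h. Cells were scraped into RNAzol and homogenized. Reverse transcription used 1000 ng RNA with random primers (25°C 10 min, 37°C 120 min, 85°C 5 min), followed by qPCR; mean ± SE, n = 4.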

[13] = forskolin 50 μM, 24h, data not shown
[14] = AEA 1 μM, 24 h, human term placental explants

Molecule: Cc1c(C(=O)NN2CCCCC2)nn(-c2ccc(Cl)cc2Cl)c1-c1ccc(Cl)cc1 [rimonabant]
- inhibition of AEA-mediated down-regulation of BCRP mRNA (BCRP [1]; 24 h, BeWo): only partially inhibited

Molecule: COc1cccc(NC(=O)/C=C/c2ccc(Cl)cc2)c1 [SB366791]
- reversal of the effects of AEA on BCRP (BCRP [1]; BeWo, data not shown): none of these chemicals reversed the effects of AEA

Molecule: Lucifer yellow
- percent of Lucifer yellow rejection (BCRP [2]; Lucifer yellow 20 μM, BeWo monolayer integrity): 95.3 ± 3.7%

Molecule: O=C(Nc1ccccc1)c1cc([N+](=O)[O-])ccc1Cl [GW9662]
- reversal of the effects of AEA on BCRP (BCRP [1]; BeWo, data not shown): none of these chemicals reversed the effects of AEA

Molecule: C[C@H]1CCC[C@H](O)CCCCCc2cc(O)cc(O)c2C(=O)O1 [α-ZRN, α-zearalanol]
- LC50 values, AEA (BeWo cells [3]; human): 27.4 ± 9.1 µM
- LC50 values, Ko143 (BeWo cells [3]; human): 36.0 ± 10.1 µM

Molecule: COc1cccc(-c2cc(=O)c3ccccc3o2)c1N [PD98059]
- reversal of the effects of AEA on BCRP (BCRP [1]; BeWo, data not shown): none of these chemicals reversed the effects of AEA

Molecule: COc1ccc2c3c([nH]c2c1)[C@H](CC(C)C)N1C(=O)[C@H](CCC(=O)OC(C)(C)C)NC(=O)[C@@H]1C3 [Ko143]
- BCRP efflux activity (percent efflux of Hoechst 33342) (BCRP [4]; Ko143 1 μM present during assay, BeWo): 8%
- reduction of transepithelial transport of BODIPY-glyburide (BCRP [2]; Ko143 1 μM, present during assay): 32%
- effect alone on BeWo cell viability (BeWo cells [3]): Neither Ko143 nor AEA alone affected
- percent efflux of zearalenone (BCRP [5]; Ko143 1 μM): 49%
- effect on AEA retention (BeWo cells [6]; Ko143 1 μM, 3H-AEA 100 nM, BeWo): had no impact

Molecule: CCOc1ccc(-c2nc3ccc(-c4nc5ccc(N6CCN(C)CC6)cc5[nH]4)cc3[nH]2)cc1 [Hoechst 33342]
- percent efflux of Hoechst 33342 taken up (BCRP [4]; vehicle-treated/control BeWo cells, Hoechst 33342 5 μM): 35% and 33%

Molecule: Nc1ncnc2c1nc(Br)n2[C@@H]1O[C@@H]2COP(=O)(O)O[C@H]2[C@H]1O [8-Br-cAMP]
- prevention of AEA lowering of Hoechst 33342 efflux (BCRP [4]; 8-Br-cAMP 1 mM with AEA 10 μM, 24 h, BeWo): completely prevented
- effect itself on Hoechst 33342 transport (BCRP [4]; 8-Br-cAMP 1 mM, 24 h, BeWo): no effect
- attenuation of AEA down-regulation of BCRP expression and efflux activity (BCRP [1]; 8-Br-cAMP 1 mM, 24 h with AEA 10 μM, 24 h, BeWo): abrogated; also recorded: completely attenuated

Molecule: COc1ccc(C(=O)c2c(C)n(CCN3CCOCC3)c3cc(I)ccc23)cc1 [AM630]
- inhibition of AEA-mediated down-regulation of BCRP mRNA (BCRP [1]; 24 h, BeWo): abrogated; also recorded: completely inhibited

Molecule: C[C@H]1CCCC(=O)CCC/C=C/c2cc(O)cc(O)c2C(=O)O1 [ZLN, zearalenone]
- percent efflux of accumulated zearalenone (BCRP [5]; vehicle-treated BeWo cells, zearalenone 50 μM): 71%

Molecule: COc1cc(CNC(=O)CCCC/C=C/C(C)C)ccc1O [Capsaicin]
- effect on BCRP expression (BCRP [1]; capsaicin 1 μM, 24 h, BeWo, data not shown): no effect

Molecule: C=C[C@@]1(C)CC(=O)[C@]2(O)[C@@]3(C)[C@@H](O)CCC(C)(C)[C@@H]3[C@H](O)[C@H](OC(C)=O)[C@@]2(C)O1 [forskolin]
- reduction in p-CREB binding to the BCRP promoter (BCRP promoter; co-treatment with AEA 10 μM and forskolin 50 μM): 12%
- effect on AEA-mediated reduction of Hoechst 33342 efflux (BCRP [4]; [13]): had no effect
- inhibition of AEA-mediated reduction of BCRP transcription (BCRP [1]; [13]): partially inhibited
- intracellular levels of cAMP (intracellular cAMP; forskolin 50 μM): 12,800 pmol/mg protein
- CREB phosphorylation (CREB; forskolin 50 μM): consistently increased

Molecule: CCCCC/C=C\C/C=C\C/C=C\C/C=C\CCCC(=O)NCCO [AEA, anandamide]
- decrease of p-CREB binding to the BCRP promoter (BCRP promoter; AEA 10 μM): 68%
- effect on ability of BeWo cells to efflux Hoechst 33342 (BCRP [4]; AEA 10 μM present during uptake and efflux phase (untreated cells)): did not impact
- BCRP efflux activity (percent efflux of Hoechst 33342) (BCRP [4]; AEA 10 μM, 24 h pre-treatment, BeWo): 15%
- reduction of transepithelial transport of BODIPY-glyburide (BCRP [2]; AEA 10 μM, 24 h): 20%
- effect alone on BeWo cell viability (BeWo cells [3]): Neither Ko143 nor AEA alone affected
- percent efflux of zearalenone (BCRP [5]; AEA 10 μM, 24 h): 33%
- time of maximal reduction of BCRP mRNA (BCRP [1]; AEA 10 μM, BeWo, return to control levels by 48 h): 24 h
- lowest concentration at which repression of BCRP was observed (BCRP [1]; BeWo cells): 10 nM
- decrease of BCRP mRNA expression (BCRP [1]; all AEA concentrations between 0.01 μM and 10 μM, 24 h, BeWo): 30-50%
- half-life in vivo [7]: < 5 min
- down-regulation of BCRP protein (BCRP [8]): 30%
- reduction of BCRP mRNA expression (BCRP [9]): 46%
- BCRP protein expression (BCRP [10]): reduced protein expression
- reduction of hCGα mRNA expression [11, 14]: 48%
- reduction of syncytin-1 mRNA expression [11, 14]: 25%
- syncytin-2 mRNA expression ([11]; AEA treatment of placental explants, data not shown): unchanged
- basal intracellular levels of cAMP (intracellular cAMP; AEA 10 μM, control 34.8): 12.4 pmol/mg protein
- intracellular levels of cAMP (intracellular cAMP; forskolin 50 μM + AEA 10 μM): 8,250 pmol/mg protein
- reduction in the intracellular concentration of AEA (BeWo cells [6]; human, 30 min, 100 nM): 44%
- forskolin-induced phosphorylation of CREB (CREB; AEA 10 μM co-treated with forskolin 50 μM): completely inhibited; also recorded: abolished
- p-CREB relative to total CREB protein (CREB; AEA 10 μM): no p-CREB was detected
- changes to the morphology of the explants (human placental explants): did not induce any visible changes
- lowering of hCGβ mRNA expression ([12]; AEA 0.01 μM, 24 h, BeWo): 71%
- lowering of syncytin-2 mRNA expression ([12]; AEA 1 μM, 24 h, BeWo): 40%
- decrease of hCGβ mRNA expression ([12]; AEA 10 μM, 18 and 24 h, BeWo): 40-50%
- decrease of syncytin-2 mRNA expression ([12]; AEA 10 μM, 18 and 24 h, BeWo): 40-50%
- expression of syncytin-1 or hCGα mRNAs ([12]; BeWo cells, data not shown): did not alter

Molecule: CCC(=O)NC[C@H](Cc1ccc(OCCc2nc(-c3ccccc3)oc2C)cc1)N/C(C)=C\C(=O)c1ccc(C(F)(F)F)cc1 [GW6471]
- reversal of the effects of AEA on BCRP (BCRP [1]; BeWo, data not shown): none of these chemicals reversed the effects of AEA
